Key:
Type in all cases: functional
A549 = test: Cytotoxicity against human A549 cells assessed as cell growth at 10^-5 M after 48 hrs by SRB assay; conditions: A549, 48 h, read-out: Activity
Summary of the method: (§1)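 NCI 60-cell-line one-dose primary screen: cells inoculated and preincubated 24–48 h, then test agent added at a single 10^-5 M concentration for a further 48 h. Endpoint is sulforhodamine B protein staining read spectrophotometrically. Reported as percent growth relative to untreated control cells.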

OVCAR-3 [1] = test: Growth inhibition of human OVCAR3 cells after 48 hrs by SRB assay; conditions: OVCAR-3, 48 h
Summary of the method: (§2)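 NCI panel of about 60 human tumor lines, 48 h continuous exposure at five 10-fold dilutions from 10^-4 to 10^-8 M. SRB protein staining was read as absorbance at time zero, in untreated controls and at each concentration. GI50 is the concentration giving 50% lower net protein increase than controls. TGI is where Ti = Tz, and LC50 is 50% protein loss versus start.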

MOLT-4 = test: Growth inhibition of human MOLT4 cells after 48 hrs by SRB assay; conditions: MOLT-4, 48 h; summary of the method: as §2
COLO 205 = test: Cytotoxicity against human COLO205 cells assessed as cell growth at 10^-5 M after 48 hrs by SRB assay; conditions: COLO 205, 48 h, read-out: Activity; summary of the method: as §1
SW-620 = test: Cytotoxicity against human SW620 cells assessed as cell growth at 10^-5 M after 48 hrs by SRB assay; conditions: SW-620, 48 h, read-out: Activity
Summary of the method: (§3)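 NCI human tumor cell line panel from nine cancer types. Each line was inoculated and preincubated 24–48 h, then exposed to a single concentration (10^-5 M) for 48 h. Growth was read by sulforhodamine B protein staining, measured spectrophotometrically. Value reported as percent growth of treated cells relative to untreated controls.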

EKVX = test: Growth inhibition of human EKVX cells after 48 hrs by SRB assay; summary of the method: as §2
786-0 [2] = test: Cytotoxicity against human 786-0 cells assessed as cell growth at 10^-5 M after 48 hrs by SRB assay; conditions: 786-0, 48 h, read-out: Activity; summary of the method: as §1
HT-29 [3] = test: Growth inhibition of human HT-29 cells after 48 hrs by SRB assay; conditions: HT-29, 48 h; summary of the method: as §2
SK-MEL-2 = test: Cytotoxicity against human SK-MEL-2 cells assessed as cell growth at 10^-5 M after 48 hrs by SRB assay; conditions: SK-MEL-2, 48 h, read-out: Activity; summary of the method: as §3
SNB-75 = test: Cytotoxicity against human SNB75 cells assessed as cell growth at 10^-5 M after 48 hrs by SRB assay; conditions: SNB-75, 48 h, read-out: Activity; summary of the method: as §3
MDA-MB-468 = test: Growth inhibition of human MDA-MB-468 cells after 48 hrs by SRB assay; conditions: MDA-MB-468, 48 h; summary of the method: as §2
SR [4] = test: Cytotoxicity against human SR cells assessed as cell growth at 10^-5 M after 48 hrs by SRB assay; conditions: read-out: Activity; summary of the method: as §3
SK-MEL-28 = test: Cytotoxicity against human SK-MEL-28 cells assessed as cell growth at 10^-5 M after 48 hrs by SRB assay; conditions: SK-MEL-28, 48 h, read-out: Activity; summary of the method: as §3
HT-29 [5] = test: Cytotoxicity against human HT-29 cells assessed as cell growth at 10^-5 M after 48 hrs by SRB assay; conditions: HT-29, 48 h, read-out: Activity; summary of the method: as §1
HCT-15 = test: Cytotoxicity against human HCT15 cells assessed as cell growth at 10^-5 M after 48 hrs by SRB assay; conditions: HCT-15, 48 h, read-out: Activity; summary of the method: as §1
786-0 [6] = test: Growth inhibition of human 786-0 cells after 48 hrs by SRB assay; conditions: 786-0, 48 h; summary of the method: as §2
[7] = system: Photobacterium leiognathi; test: Antibacterial activity against Photobacterium leiognathi Sh1 assessed as inhibition of bacterial luminescence at 0.025 mg/mL after 10 mins by bioluminometry-based chronic action test; parameters: scale not given: the % may be the effect or the level left; conditions: in the assay text read “after 16 to 18 hrs” for “after 10 mins”
Summary of the method: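 Chronic (growth plus luminescence) test with P. leiognathi Sh1 at 10^5 cells/mL in chloride solution, compounds added in DMSO. After 10 min at 25 °C, growth medium added at 1:50 and the mix incubated 16–18 h at 30 °C. Luminescence then measured by bioluminometer as % of untreated control. Tetracycline reference.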

ACHN = test: Growth inhibition of human ACHN cells after 48 hrs by SRB assay; summary of the method: as §2
RPMI-8226 = test: Cytotoxicity against human RPMI8226 cells assessed as cell growth at 10^-5 M after 48 hrs by SRB assay; conditions: RPMI-8226, 48 h, read-out: Activity; summary of the method: as §3
UACC-257 = test: Cytotoxicity against human UACC257 cells assessed as cell growth at 10^-5 M after 48 hrs by SRB assay; conditions: UACC-257, 48 h, read-out: Activity; summary of the method: as §3
K562 = test: Cytotoxicity against human K562 cells assessed as cell growth at 10^-5 M after 48 hrs by SRB assay; conditions: K562, 48 h, read-out: Activity; summary of the method: as §1
SK-MEL-5 = test: Cytotoxicity against human SK-MEL-5 cells assessed as cell growth at 10^-5 M after 48 hrs by SRB assay; conditions: SK-MEL-5, 48 h, read-out: Activity; summary of the method: as §3
SR [8] = test: Growth inhibition of human SR cells after 48 hrs by SRB assay
Summary of the method: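 NCI 60-cell-line human tumor panel. Cells were inoculated and preincubated for 24–48 h, then exposed continuously to compound for 48 h. Primary screen used a single 10^-5 M concentration. Growth was measured by sulforhodamine B protein staining, read spectrophotometrically, and reported as percent growth versus untreated controls. Selected compounds were also run at five 10-fold dilutions (10^-4 to 10^-8 M) to derive GI50 from time-zero-corrected absorbances.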

DU-145 = test: Cytotoxicity against human DU145 cells assessed as cell growth at 10^-5 M after 48 hrs by SRB assay; conditions: DU-145, 48 h, read-out: Activity; summary of the method: as §1
KM12 = test: Cytotoxicity against human KM12 cells assessed as cell growth at 10^-5 M after 48 hrs by SRB assay; conditions: KM12, 48 h, read-out: Activity; summary of the method: as §1
RXF 393 = test: Cytotoxicity against human RXF393 cells assessed as cell growth at 10^-5 M after 48 hrs by SRB assay; conditions: RXF 393, 48 h, read-out: Activity; summary of the method: as §3
LOX IMVI = test: Growth inhibition of human LOXIMVI cells after 48 hrs by SRB assay; summary of the method: as §2
OVCAR-3 [9] = test: Cytotoxicity against human OVCAR3 cells assessed as cell growth at 10^-5 M after 48 hrs by SRB assay; conditions: OVCAR-3, 48 h, read-out: Activity; summary of the method: as §3
[10] = read-out: pLC50 (the source's name) (converted)

CCC1C2CCC(C2)C1NC(=O)CSc1nc2ccccc2c2nc(=O)c(-c3ccc(OC)cc3)nn12 (stereo unspecified)
growth at 10 µM (A549): 50.4%
GI50 (OVCAR-3 [1]): 1480 nM
CC50 (OVCAR-3 [1]; [10]): 28.2 µM
TGI (OVCAR-3 [1]; read-out: pTGI (converted)): 5.62 µM
GI50 (MOLT-4): 1620 nM
CC50 (MOLT-4; [10]): > 50.1 µM
TGI (MOLT-4; read-out: pTGI): > 50.1 µM
growth at 10 µM (COLO 205): 28.6%
growth at 10 µM (SW-620): 45.9%
GI50 (EKVX): 1950 nM
CC50 (EKVX; [10]): > 50.1 µM
TGI (EKVX; read-out: pTGI): > 50.1 µM
growth at 10 µM (786-0 [2]): 77.7%
GI50 (HT-29 [3]): 3.24 µM
CC50 (HT-29 [3]; [10]): > 50.1 µM
TGI (HT-29 [3]; read-out: pTGI): > 50.1 µM
growth at 10 µM (SK-MEL-2): 56.5%
growth at 10 µM (SNB-75): 4.94%
GI50 (MDA-MB-468): 1350 nM
CC50 (MDA-MB-468; [10]): 30.2 µM
TGI (MDA-MB-468; read-out: pTGI (converted)): 3.98 µM
growth at 10 µM (SR [4]): 7.67%
growth at 10 µM (SK-MEL-28): 68.7%
growth at 10 µM (HT-29 [5]): 42.8%
growth at 10 µM (HCT-15): 67.9%
GI50 (786-0 [6]): 3.02 µM
CC50 (786-0 [6]; [10]): > 50.1 µM
TGI (786-0 [6]; read-out: pTGI (converted)): 15.8 µM
Activity [7]: 85.3%
GI50 (ACHN): 1910 nM
CC50 (ACHN; [10]): > 50.1 µM
TGI (ACHN; read-out: pTGI): > 50.1 µM
growth at 10 µM (RPMI-8226): 47.4%
growth at 10 µM (UACC-257): 55.6%
growth at 10 µM (K562): 39.2%
growth at 10 µM (SK-MEL-5): 59.8%
GI50 (SR [8]): 1350 nM
CC50 (SR [8]; [10]): > 50.1 µM
TGI (SR [8]; read-out: pTGI (converted)): 7.41 µM
growth at 10 µM (DU-145): -32%
growth at 10 µM (KM12): 68.3%
growth at 10 µM (RXF 393): 9.46%
GI50 (LOX IMVI): 3.55 µM
CC50 (LOX IMVI; [10]): > 50.1 µM
TGI (LOX IMVI; read-out: pTGI (converted)): 18.2 µM
growth at 10 µM (OVCAR-3 [9]): -69.7%
